Reference: ChEMBL document CHEMBL1131072, “Synthesis, physicochemical properties, and evaluation of N-substituted-2-alkyl-3-hydroxy-4(1H)-pyridinones” (J Med Chem, 1998)
Blank lines part the entries; values can stand above or below the compound they belong to.

What was measured:
[1] = Partition coefficient (logD7.4); type: physicochemical; conditions: octanol/water, pH 7.4
Summary of the method: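 Shake-flask used a 100:1 or 1:100 phase ratio, 1 h stirring, centrifugation, and aqueous absorbance, repeated at least four times. Fe complexes were made at 10:1 ligand:Fe (10^-3/10^-4 M) and read at 460 nm. Reported as mean ± SD.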

Rattus norvegicus [2] = assay: The amount iron excretion in the bile duct-cannulated rats when iron chelator administered subcutaneously at dose 142 mg/kg; type: functional; conditions: route subcutaneous
Summary of the method: (§1)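 Non-iron-overloaded male Fischer rats (200–240 g) with bile-duct cannulas in metabolic cages. Control bile/urine was collected for 3 h; chelator was then given subcutaneously or by gavage. Bile was collected in 3-h fractions over 24 h, plus 24-h urine. Iron was measured by bathophenanthroline colorimetry (TCA/HCl, 65 °C 4 h, A535) against iron standards after blank subtraction.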

Rattus norvegicus [3] = assay: The amount iron excretion in the bile duct-cannulated rats when iron chelator administered orally at dose 142 mg/kg; type: functional; conditions: route oral; summary of the method: as §1
[4] = Compound was tested for equilibrium constants (pKa1) spectrophotometrically.; type: physicochemical; conditions: read-out: pKa1
Summary of the method: (§2)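 The UV/vis spectrum was recorded alongside each potentiometric titration step: 0.1 M KCl, HCl-acidified, titrated with 0.2 M KOH at 25 ± 0.5 °C under argon. Spectral data were fitted with TITRFIT (modified NONLIN) to give pKa, accurate to ±0.02 pH unit.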

[5] = Compound was determined for their EDTA competition value(log beta3) of affinity constants.; type: ADME
Summary of the method: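 Spectrophotometric competition against EDTA on an automated titration system. The iron(III) complex was prepared at 5:1 ligand:Fe molar ratio in 0.1 M MOPS, pH 7.4, then titrated with EDTA. Spectral data were fitted in COMPT1 to give log β3, accurate to ±0.02 log unit.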

[6] = Compound was tested for equilibrium constants (pKa3) of the (carboxyalkyl) pyridinone corresponds to the […] function potentiometrically; type: physicochemical; conditions: read-out: pKa3
Summary of the method: (§3)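 Potentiometric titration in 0.1 M KCl (25 mL), acidified with 0.2 M HCl and titrated with 0.2 M KOH in 0.01-mL increments. Run at 25 ± 0.5 °C under argon, with the electrode zero set by a blank titration (Gran's plot). Data were fitted with TITRFIT; pKa accuracy ±0.02 pH unit.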

[7] = Potentiometric values of pKa2 and pKa3
[8] = Spectrophotometric values of pKa2 and pKa3
[9] = Compound was determined for their affinity constants(log K1) with Fe(III) complex.; type: ADME
Summary of the method: (§4)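 Stepwise Fe(III) stability constants (K1, K2, K3) came from simultaneous spectrophotometric/potentiometric pH titrations of ligand with iron(III) at several ligand and Fe(III) concentrations. Parameters were fitted by global optimization, and spectra were followed across pH.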

[10] = Compound was determined for their affinity constants(log K2) with Fe(III) complex.; type: ADME
Summary of the method: (§5)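 Stepwise constants K1, K2 and K3 came from simultaneous spectrophotometric/potentiometric pH titrations of ligand with iron(III). Parameters were obtained by global optimization over titrations at several ligand and iron(III) concentrations, using the Fe3+/L− stepwise model (FeL2+, FeL2+, FeL3).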

[11] = Compound was tested for equilibrium constants (pKa1) potentiometrically; type: physicochemical; conditions: read-out: pKa1; summary of the method: as §3
[12] = Compound was tested for equilibrium constants (pKa3) of the (carboxyalkyl) pyridinone corresponds to the […] function spectrophotometrically..; type: physicochemical; conditions: read-out: pKa3; summary of the method: as §2
[13] = Compound was determined for their affinity constants(log K3) with Fe(III) complex.; type: ADME; summary of the method: as §5
[14] = Compound was tested for equilibrium constants (pKa2) of the (hydroxyalkyl)pyridinone corresponds to the 3-hydroxy function spectrophotometrically..
Rattus norvegicus [15] = assay: The amount iron excretion in the bile duct-cannulated rats when iron chelator administered subcutaneously at dose 132 mg/kg; type: functional; conditions: route subcutaneous; summary of the method: as §1
[16] = Compound was tested for equilibrium constants (pKa2) of the (hydroxyalkyl)pyridinone corresponds to the 3-hydroxy function potentiometrically
Rattus norvegicus [17] = assay: The amount iron excretion in the bile duct-cannulated rats when iron chelator administered orally at dose 132 mg/kg; type: functional; conditions: route oral; summary of the method: as §1
Rattus norvegicus [18] = assay: The amount iron excretion in the bile duct-cannulated rats when iron chelator administered orally.; type: functional; summary of the method: as §1
Rattus norvegicus [19] = assay: The amount iron excretion in the bile duct-cannulated rats when iron chelator administered subcutaneously.; type: functional; summary of the method: as §1
Rattus norvegicus [20] = assay: The dose of the iron chelator administered in the bile duct-cannulated rats.; type: functional; summary of the method: as §1
Rattus norvegicus [21] = assay: The amount iron excretion in the bile duct-cannulated rats when iron chelator administered orally at dose 122 mg/kg; type: functional; conditions: route oral; summary of the method: as §1
Rattus norvegicus [22] = assay: The amount iron excretion in the bile duct-cannulated rats when iron chelator administered subcutaneously at dose 122 mg/kg; type: functional; conditions: route subcutaneous; summary of the method: as §1
Rattus norvegicus [23] = assay: The amount iron excretion in the bile duct-cannulated rats when iron chelator administered orally at dose 100 mg/kg; type: functional; conditions: route oral
Summary of the method: (§6)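 Male Fischer rats (200–240 g), non-iron-overloaded and bile duct-cannulated, were kept in metabolic cages. Control bile and urine were collected for 3 h, then compound was given (subcutaneously or by gavage). Bile was collected at 3-h intervals over 24 h, with urine pooled over 24 h. Buprenorphine was given for analgesia. Iron was read by bathophenanthroline colorimetry (535 nm) after acid digestion (65 °C, 4 h) against iron standards.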

[24] = Compound was determined for their affinity constants(log K2) with Fe(III) complex; type: ADME; summary of the method: as §4
Rattus norvegicus [25] = assay: The amount iron excretion in the bile duct-cannulated rats when iron chelator administered subcutaneously at dose 100 mg/kg; type: functional; conditions: route subcutaneous; summary of the method: as §6

SMILES: CNC(=O)CCn1ccc(=O)c(O)c1C
logD [1]: -1.15

SMILES: Cc1c(O)c(=O)ccn1C(CO)CO
logD [1]: -1.7

SMILES: CNC(=O)CCCn1ccc(=O)c(O)c1C
logD [1]: -1.08

SMILES: C=CCn1ccc(=O)c(O)c1CC
logD [1]: 0.47

SMILES: COC(=O)CCn1ccc(=O)c(O)c1C
logD [1]: -0.77

SMILES: CCc1c(O)c(=O)ccn1CCCC(=O)O
pKa [4]: 3.42 | logD [1]: -1.38 | pKa [6]: 9.89 | pKa [7]: 9.89 | pKa [8]: 9.99 | pKa [11]: 3.21 | pKa [12]: 9.99

SMILES: Cc1nccc(O)c1O
logD [1]: -0.5

SMILES: CCc1c(O)c(=O)ccn1CCO
pKa [4]: 3.34 | logD [1]: -0.66 | Log beta3 [5]: 36.8 | pKa [7]: 9.77 | pKa [8]: 9.75 | pKa [14]: 9.75 | Iron excretion (Rattus norvegicus [15]): 698 µg/kg | Log K1 [9]: 15.7 | Log K2 [10]: 11.6 | pKa [11]: 3.31 | Log K3 [13]: 9.4 | pKa [16]: 9.77 | Iron excretion (Rattus norvegicus [17]): 819 µg/kg

SMILES: Cc1c(O)c(=O)ccn1C(C)C
logD [1]: 0.05

SMILES: CCNC(=O)CCn1ccc(=O)c(O)c1C
logD [1]: -0.82

SMILES: CCOCCCn1ccc(=O)c(O)c1C
logD [1]: 0.12

SMILES: COCCn1ccc(=O)c(O)c1C
logD [1]: -0.41

SMILES: Cc1c(O)c(=O)ccn1CCN
logD [1]: -1.55

SMILES: Cc1c(O)c(=O)ccn1CC(O)CO (stereo unspecified)
Iron excretion (Rattus norvegicus [18]): 104 µg/kg | Iron excretion (Rattus norvegicus [19]): 142 µg/kg | Dose (Rattus norvegicus [20]): 143 mg/kg

SMILES: Cc1c(O)c(=O)ccn1CC(C)C
logD [1]: 0.65

SMILES: CCn1ccc(=O)c(O)c1C
logD [1]: -0.31

SMILES: CCCCCn1ccc(=O)c(O)c1C
logD [1]: 1.24

SMILES: CCCCCCn1ccc(=O)c(O)c1C
logD [1]: 1.89

SMILES: CCc1c(O)c(=O)ccn1CCOC
logD [1]: 0.04

SMILES: CCOCCCn1ccc(=O)c(O)c1CC
logD [1]: 0.72

SMILES: CCCn1ccc(=O)c(O)c1CC
logD [1]: 0.7

SMILES: CCCNC(=O)CCn1ccc(=O)c(O)c1C
logD [1]: -0.4

SMILES: COCC(C)n1ccc(=O)c(O)c1C (stereo unspecified)
logD [1]: -0.26

SMILES: Cc1c(O)c(=O)ccn1CCCCO
logD [1]: -0.75

SMILES: CCN(C)C(=O)CCn1ccc(=O)c(O)c1C
logD [1]: -0.66

SMILES: CCc1c(O)c(=O)ccn1C(C)C
logD [1]: 0.73

SMILES: Cc1c(O)c(=O)ccn1CCC(=O)O
pKa [4]: 3.19 | logD [1]: -2.92 | pKa [6]: 9.49 | pKa [7]: 9.49 | pKa [8]: 9.51 | pKa [11]: 3.1 | pKa [12]: 9.51

SMILES: Cc1c(O)c(=O)ccn1CCC(=O)NC(C)C
logD [1]: -0.47

SMILES: CCc1c(O)c(=O)ccn1C
logD [1]: -0.21

SMILES: Cc1c(O)c(=O)ccn1C [DEFERIPRONE]
Iron excretion (Rattus norvegicus [23]): 351 µg/kg | logD [1]: -0.77 | pKa [8]: 9.64 | Log K1 [9]: 14.9 | Log K2 [24]: 12.2 | Iron excretion (Rattus norvegicus [25]): 292 µg/kg | Log K3 [13]: 9.8

Now from value to compound, other results behind:

logD [1]: 0.21
SMILES: CCOC(Cn1ccc(=O)c(O)c1C)OCC

logD [1]: -0.32
SMILES: CCc1c(O)c(=O)ccn1CCCO
Iron excretion (Rattus norvegicus [2]): 634 µg/kg | Iron excretion (Rattus norvegicus [3]): 265 µg/kg

logD [1]: -0.46
SMILES: COC(Cn1ccc(=O)c(O)c1C)OC

logD [1]: -0.77
SMILES: Cc1c(O)c(=O)ccn1CC(C)(C)O

pKa [4]: 3.22 | logD [1]: -1.6 | Log beta3 [5]: 37 | pKa [6]: 9.89 | pKa [7]: 9.89 | pKa [8]: 9.91 | Log K1 [9]: 16.6 | Log K2 [10]: 11.4 | pKa [11]: 3.12 | pKa [12]: 9.91 | Log K3 [13]: 7.9
SMILES: CCc1c(O)c(=O)ccn1CCC(=O)O

logD [1]: 0.03
SMILES: C=CCn1ccc(=O)c(O)c1C

logD [1]: -0.24
SMILES: CCOC(=O)CCn1ccc(=O)c(O)c1C

logD [1]: -0.28
SMILES: CCc1c(O)c(=O)ccn1CCCCO

logD [1]: 0.7
SMILES: CCCCn1ccc(=O)c(O)c1C

SMILES: Cc1c(O)c(=O)ccn1CCCO
Iron excretion (Rattus norvegicus [15]): 383 µg/kg | Iron excretion (Rattus norvegicus [17]): 414 µg/kg

logD [1]: 0.23
SMILES: CCc1c(O)c(=O)ccn1CC

logD [1]: 0.05
SMILES: CCc1nccc(O)c1O

pKa [4]: 3.43 | logD [1]: -1.1 | pKa [7]: 9.65 | pKa [8]: 9.72 | pKa [14]: 9.72 | pKa [11]: 3.44 | pKa [16]: 9.65
SMILES: Cc1c(O)c(=O)ccn1CCO
Iron excretion (Rattus norvegicus [21]): 272 µg/kg | Iron excretion (Rattus norvegicus [22]): 353 µg/kg

logD [1]: -2.75
SMILES: Cc1c(O)c(=O)ccn1CCCC(=O)O

logD [1]: -0.36
SMILES: CCN(CC)C(=O)CCn1ccc(=O)c(O)c1C

logD [1]: -1
SMILES: Cc1c(O)c(=O)ccn1CCC(=O)N(C)C

logD [1]: 1.22
SMILES: CCCCn1ccc(=O)c(O)c1CC
